Compound activity: PubChem, The Scripps Research Institute Molecular Screening Center
Rows were chosen to be rich in hits. Some 1.2% of all compounds tested hit in one or more screens of this group.
ASAP1 inh: inhibitors of human ASAP1 ArfGAP activity. ASAP1-stimulated ARF1 GTP hydrolysis, GDP FP detection. inhibition, % at 16.5 µM. 0.19% of 360,000 active. AID 624377; in the data active = inhibition above about 25%;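 also: 0% = vehicle with enzyme and substrate and 100% = no enzyme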
Target sequence (Q9ULH1 325-724 limits assumed): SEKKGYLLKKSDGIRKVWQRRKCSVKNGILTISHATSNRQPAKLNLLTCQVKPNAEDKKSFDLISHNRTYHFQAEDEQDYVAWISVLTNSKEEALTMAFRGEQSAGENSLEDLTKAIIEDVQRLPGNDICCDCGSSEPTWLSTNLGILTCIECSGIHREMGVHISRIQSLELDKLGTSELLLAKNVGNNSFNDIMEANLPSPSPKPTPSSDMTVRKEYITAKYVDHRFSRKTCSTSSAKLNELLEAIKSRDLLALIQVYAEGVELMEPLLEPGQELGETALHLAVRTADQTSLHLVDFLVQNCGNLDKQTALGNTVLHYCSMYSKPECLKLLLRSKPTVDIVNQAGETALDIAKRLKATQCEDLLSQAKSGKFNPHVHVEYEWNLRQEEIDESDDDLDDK
PREPL inh: inhibits the human prolyl oligopeptidase-like enzyme; Q4J6C6; inhibition, % at 5.96 µM; AID 2751; 0.68% of 320,000 active; recombinant PREPL, fluorescence polarization activity-based probe; in the data active = inhibition above about 43%;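 also: 0% = enzyme with DMSO and 100% = wells lacking enzyme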
ARFGAP1 inh: rat ARFGAP1 inhibition; Arfgap1-stimulated ARF1 GTP hydrolysis, GDP FP detection; Q62848; 0.26% of 360,000 active; inhibition, % at 16.5 µM;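 active = inhibition above a per-plate limit, mean inhibition of low control wells plus 3 SD, cut at about 25% in these data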;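 also: 0% = DMSO wells with enzyme and 100% = wells lacking Arfgap1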
Target sequence (Q62848 1-136 limits assumed): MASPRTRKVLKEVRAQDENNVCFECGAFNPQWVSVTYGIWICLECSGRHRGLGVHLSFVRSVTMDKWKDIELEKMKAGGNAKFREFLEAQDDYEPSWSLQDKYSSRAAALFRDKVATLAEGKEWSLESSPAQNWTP
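system = rat Arfgap1 catalytic domain, aa 1-136 | technique = FP, GDP Alexa 633 tracer displaced from anti-GDP antibody, 620/688 nm | compound = one concentration, 16.5 µM, DMSO 1.26% | medium = HEPES-based buffer, pH 7.5 | timing = compound-enzyme preincubation 20 min, reaction 120 min, detection 60 min, 25 °C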
IDE cell activ: boosts human insulin-degrading enzyme activity in HEK cells. P14735. FAbeta-B cleavage, fluorescence polarization; 0% vehicle, 100% cell-free pure enzyme wells. activation, % at 5.96 µM. 0.073% of 340,000 active. AID 493087;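 active = activation above the mean of all tested compounds plus 3 SD, set per screening campaign, cut at about 17% in these data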
IDE cell inh: inhibitors of human insulin-degrading enzyme in cells; P14735; HEK cells, FAbetaB cleavage, fluorescence polarization; inhibition, % at 5.59 µM; 0.41% of 320,000 active; AID 434962;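 active = percent inhibition above the average of all tested compounds plus 3 SD, set per screening campaign, cut at about 16% in these data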;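 also: IDE supplied by intact live HEK cells; FP after avidin binding of uncleaved biotin substrate so inhibition keeps polarization high; 0% = DMSO wells and 100% = 60 µM reference IDE inhibitor Ii1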
IDE cell inh cf: cellular human IDE inhibition, confirmation; AID 435028; 51% of 1,200 active; HEK cells, FAbetaB cleavage, fluorescence polarization; inhibition, % at 5.59 µM; shares compounds with IDE cell inh;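 active = mean inhibition across triplicate wells above the cutoff set by the earlier primary insulin-degrading enzyme screen, cut at about 16% in these data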;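 also: 0% = DMSO wells and 100% = 60 µM reference IDE inhibitor Ii1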
HEK cytotox: kills HEK cells in IDE inhibitor counter-screen | AID 449730 | HEK293 cytotoxicity, ATP luminescence | inhibition, % at 5.59 µM | shares compounds with IDE cell inh | 28% of 1,200 active; in the data active = inhibition above about 22%;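 also: 0% = vehicle wells and 100% = reference cytotoxic drug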
Active calls of the source: *.

For CC1(C)c2[nH]c3ccccc3c2C[C@H]2C(=O)N(Cc3cccc(F)c3)C(=O)N21 the results were ASAP1 inh 6.0, PREPL inh 18.8, ARFGAP1 inh 9.2, IDE cell activ 0.5 and IDE cell inh 4.3.
For COC(=O)c1cc(Sc2cccc(Cl)c2Cl)ccn1 the results were ASAP1 inh -7.9, PREPL inh 27.2, ARFGAP1 inh 2.6, IDE cell activ -14.1, IDE cell inh 18.5*, IDE cell inh cf -0.2 and HEK cytotox 12.2.
For Cc1ccc(NC(=O)c2ccc3c(c2)NC(=O)CS3)nc1 the results were ASAP1 inh 0.5, PREPL inh 10.7, ARFGAP1 inh 2.1, IDE cell activ 1.1 and IDE cell inh 3.2.
Cc1cccc(OCC(=O)NCC(=O)N/N=C/c2cc(Br)ccc2OCc2ccccc2)c1 was read as ASAP1 inh -10.0, PREPL inh -17.0, ARFGAP1 inh 3.9, IDE cell activ 2.1, IDE cell inh 32.2*, IDE cell inh cf 5.2 and HEK cytotox 5.2.
`CC(C)CCNC(=O)Nc1ccc2c(c1)N(C)C(=O)CS2` gave ASAP1 inh -11.8, PREPL inh -0.4, ARFGAP1 inh -0.1, IDE cell activ 0.3 and IDE cell inh 0.3.
Screening CN(C)c1ccc(C=c2c3ccccc3n3c2cc(-c2ccccc2)[n+]3C)cc1 returned ASAP1 inh 9.8, ARFGAP1 inh 1.8 and IDE cell activ -11.5.
For Cc1c(C(=O)Nc2ccc(-c3nnc4n3CCCCC4)cc2)oc2c1ccc1ccccc12 the results were ASAP1 inh 4.8, PREPL inh 10.4, ARFGAP1 inh 2.0, IDE cell activ -12.2, IDE cell inh 22.7*, IDE cell inh cf 12.9 and HEK cytotox 39.4*.
COc1ccc(C(CC(=O)N2CCCC2)C(C)C)cc1 (configuration not stated) was read as ASAP1 inh -16.4, PREPL inh 6.7, ARFGAP1 inh -0.6, IDE cell activ 1.1 and IDE cell inh 3.0.
Screening CCCCC(c1nc2ccccc2[nH]1)n1c(-c2ccccc2)nc2ccccc21 (configuration not stated) returned ASAP1 inh -10.2 and ARFGAP1 inh 2.2.
Screening CNC(=S)N1CCN(c2nc(-c3ccc(Cl)cc3)cs2)CC1 returned ASAP1 inh 4.3, PREPL inh 28.5, ARFGAP1 inh -4.8, IDE cell activ -13.4, IDE cell inh 17.7*, IDE cell inh cf 8.1 and HEK cytotox 23.2*.
Screening O=C(Nc1ccc(Cl)cc1)N1CCN(c2ccc3nnc(-c4ccc(F)cc4)n3n2)CC1 returned ASAP1 inh 7.3, PREPL inh -2.3, ARFGAP1 inh 0.5, IDE cell activ -29.2, IDE cell inh 22.4*, IDE cell inh cf 13.0 and HEK cytotox 10.6.
Screening CCCC(=O)N1CCN(c2nc3ccc(CC)cc3s2)CC1 returned ASAP1 inh 10.9, PREPL inh 18.7, ARFGAP1 inh 2.4, IDE cell activ -9.8, IDE cell inh 19.4*, IDE cell inh cf 10.5 and HEK cytotox 20.6.
For O=C(NN=Cc1ccccc1)NN=Cc1ccccc1 the results were ASAP1 inh -13.2, ARFGAP1 inh -4.4 and IDE cell activ 6.6.
Screening Cc1nn(Cc2c(F)c(F)c(F)c(F)c2F)c(C)c1NC(=O)c1ccc(COc2ccc(Cl)cc2Cl)o1 returned ASAP1 inh -0.7, PREPL inh 3.8, ARFGAP1 inh 7.8, IDE cell activ -9.6, IDE cell inh 18.5*, IDE cell inh cf 6.9 and HEK cytotox 34.0*.
For CCOCCn1c(=NC(=O)CSCC(=O)N2CCOCC2)sc2cc(OC)ccc21 the results were ASAP1 inh -2.5, PREPL inh -1.8, ARFGAP1 inh -6.5, IDE cell activ -1.0 and IDE cell inh 2.9.
COc1cccc(NC(=O)N2CCN(c3cccc(C)c3C)CC2)c1 was read as ASAP1 inh 2.2, PREPL inh 12.9, ARFGAP1 inh -5.5, IDE cell activ -1.5, IDE cell inh 16.4*, IDE cell inh cf 3.8 and HEK cytotox 14.0.
Screening Cc1cc2nc(/C(C#N)=C\c3ccc(-c4ccccc4C(=O)O)o3)[nH]c2cc1C returned ASAP1 inh -1.5, PREPL inh 5.7, ARFGAP1 inh 5.6, IDE cell activ -123.8, IDE cell inh 30.9*, IDE cell inh cf 133.7* and HEK cytotox 7.8.
Screening CCN1C/C(=C/c2ccc(N3CCOCC3)cc2)C(=O)/C(=C/c2ccc(N3CCOCC3)cc2)C1 returned ASAP1 inh -0.7, PREPL inh 10.8, ARFGAP1 inh -3.8, IDE cell activ -24.2, IDE cell inh 18.0*, IDE cell inh cf 29.0* and HEK cytotox 93.5*.
`COc1ccc(/C=C2\SC(=O)NC2=S)cc1OC` gave ASAP1 inh 10.2, PREPL inh 9.8, ARFGAP1 inh -1.7, IDE cell activ -28.9, IDE cell inh 67.8*, IDE cell inh cf 8.0 and HEK cytotox 16.4.
Screening CCOCCCNc1nc2c(C)cccn2c(=O)c1/C=C1\SC(=S)N(C(C)CC)C1=O (configuration not stated) returned ASAP1 inh 2.5, PREPL inh -21.0, ARFGAP1 inh 1.7, IDE cell activ -3.6, IDE cell inh 17.1*, IDE cell inh cf 80.0* and HEK cytotox 8.8.
CCCN(C(=O)c1ccc([N+](=O)[O-])c(C)c1)c1c(N)n(Cc2ccccc2)c(=O)[nH]c1=O was read as ASAP1 inh 2.1, PREPL inh 21.5, ARFGAP1 inh -4.3, IDE cell activ 5.9 and IDE cell inh 7.4.
`C[n+]1ccccc1/C=C1\Sc2ccccc2N1CCO` gave ASAP1 inh 9.7, PREPL inh 15.6, ARFGAP1 inh -0.5, IDE cell activ 1.3 and IDE cell inh 5.9.
For COc1ccc(C(CC(=O)N2CCCC2)c2ccc(F)cc2)cc1 (configuration not stated) the results were ASAP1 inh 5.3, PREPL inh 7.0, ARFGAP1 inh 2.2, IDE cell activ -6.1, IDE cell inh 17.0*, IDE cell inh cf 9.8 and HEK cytotox 10.0.
COc1cc(/C=C2\SC(=N)N(c3ccc(F)cc3)C2=O)ccc1O was read as ASAP1 inh 3.0, PREPL inh 22.5, ARFGAP1 inh -5.5, IDE cell activ -14.1, IDE cell inh 25.6*, IDE cell inh cf 19.1* and HEK cytotox 20.4.
For Cc1ccc(N2C(=O)c3cccc4c(N)ccc(c34)C2=O)c2cccnc12 the results were ASAP1 inh 0.5, PREPL inh -15.7, ARFGAP1 inh 19.6, IDE cell activ -79.9, IDE cell inh 83.9*, IDE cell inh cf 65.1* and HEK cytotox 68.2*.
